Compounds with a hit are over-represented: about 4.7% of the library has one in this group of screens.
Mdm2 MdmX PPI – human Mdm2/MdmX binding inhibition. O15151+Q00987. SaOS-2 split-luciferase Mdm2/MdmX complementation, luminescence. inhibition, % at 8 µM. actives 3% (n = 330,000);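 active = inhibition of at least 50% at 8 µM in the primary screen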
Target sequence (O15151 whole entry, looked up): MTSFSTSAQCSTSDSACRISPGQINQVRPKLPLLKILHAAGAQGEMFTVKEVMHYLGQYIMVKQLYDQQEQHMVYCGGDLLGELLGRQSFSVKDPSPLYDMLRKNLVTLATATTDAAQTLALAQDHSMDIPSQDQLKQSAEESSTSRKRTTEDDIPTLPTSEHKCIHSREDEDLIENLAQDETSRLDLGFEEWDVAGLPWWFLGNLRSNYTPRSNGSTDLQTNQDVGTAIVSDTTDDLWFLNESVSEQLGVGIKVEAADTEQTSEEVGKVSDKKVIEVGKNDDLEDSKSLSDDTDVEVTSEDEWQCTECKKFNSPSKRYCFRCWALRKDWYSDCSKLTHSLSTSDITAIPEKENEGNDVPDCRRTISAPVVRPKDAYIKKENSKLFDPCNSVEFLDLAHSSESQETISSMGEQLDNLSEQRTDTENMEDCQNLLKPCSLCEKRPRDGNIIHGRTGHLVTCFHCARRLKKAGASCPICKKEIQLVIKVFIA
Target sequence (Q00987 whole entry, looked up): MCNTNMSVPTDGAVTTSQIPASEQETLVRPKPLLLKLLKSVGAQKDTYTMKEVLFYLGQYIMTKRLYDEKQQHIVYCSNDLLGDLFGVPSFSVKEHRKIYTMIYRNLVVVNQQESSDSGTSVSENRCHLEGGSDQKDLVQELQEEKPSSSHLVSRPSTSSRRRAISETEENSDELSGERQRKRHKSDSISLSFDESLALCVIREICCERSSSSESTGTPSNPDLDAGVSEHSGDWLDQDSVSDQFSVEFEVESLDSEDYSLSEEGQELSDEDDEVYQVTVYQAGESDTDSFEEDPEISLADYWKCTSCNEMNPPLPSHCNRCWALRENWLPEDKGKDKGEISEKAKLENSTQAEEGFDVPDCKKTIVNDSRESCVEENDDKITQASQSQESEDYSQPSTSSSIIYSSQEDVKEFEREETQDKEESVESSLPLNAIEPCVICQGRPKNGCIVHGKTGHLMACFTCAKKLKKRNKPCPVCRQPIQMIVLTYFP
697 NFkB inh – inhibitors of the PMA/ionomycin-induced NF-kB reporter in 697 B cells; 697 B-cell NF-kB luciferase reporter, 16 h; actives 0.33% (n = 330,000); inhibition, % at 4 µM; in the data active = inhibition above about 35%
VIM-2 inhibitor – inhibitors of Pseudomonas aeruginosa VIM-2 metallo-beta-lactamase | purified VIM-2, nitrocefin hydrolysis, epi-absorbance fluorescence | inhibition, % at 5.6 µM | actives 0.89% (n = 290,000) | AID 1527;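 active = inhibition above the mean of all tested compounds plus 3 SD, cutoff set per screening run, cut at about 7.5% in these data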;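 note: red hydrolysis product quenches plate fluorescence so inhibitors raise well fluorescence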
aSyn 5UTR inh – 5' untranslated region of α-synuclein, MLPCN primary screen; AID 1813; alpha-synuclein 5'UTR reporter, inhibitor activity; actives 0.82% (n = 300,000); inhibition, % (tested at 7.5 µM); in the data active = inhibition above about 60%; inconclusive = no clear call, values can overlap the other calls;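 note: H4 neuroglioblastoma cells stably carrying SNCA 5'UTR luciferase fusion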
IMP-1 inh – inhibitors of Pseudomonas aeruginosa IMP-1 metallo-beta-lactamase. purified IMP-1, nitrocefin hydrolysis, epi-absorbance fluorescence. inhibition, % at 5.6 µM. actives 0.45% (n = 290,000). AID 1556;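 active = inhibition above the mean plus 3 SD of all compounds in the same screening run, cut at about 4.5% in these data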
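System – purified recombinant IMP-1 beta-lactamase · Input – IMP-1 dispensed at 0.2 nM · Timing – 15 min preincubation plus 25 min reaction at 25 °C · Signal – Epi-absorbance fluorescence, 480 nm excitation, 530 nm emission · Measure – percent IMP-1 inhibition derived from blank-referenced optical density · Controls – Enzyme-plus-DMSO low control, enzyme-free DMSO high control · Replication – singlicate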
Jurkat NFkB inh – inhibitors of the PMA/ionomycin-induced NF-kB reporter in Jurkat cells; inhibition, % at 4 µM; PMA/ionomycin-induced NF-kB luciferase reporter, luminescence; actives 0.53% (n = 330,000); in the data active = inhibition above about 50%
697 NFkB conf – lowers PMA/ionomycin-induced NF-kB signal in 697 B cells | 697 B-cell NF-kB luciferase, 16 h | shares compounds with 697 NFkB inh | inhibition, % at 4 µM | actives 35% (n = 2,000); in the data active = inhibition mostly above about 28%, no sharp cut-off; inactive = mostly below about 22%
Mdm2 MdmX conf – confirmation of human Mdm2/MdmX interaction inhibitors. shares compounds with Mdm2 MdmX PPI. Mdm2-MdmX binding, luminescent assay. inhibition, % at 8 µM. actives 55% (n = 10,000). AID 489028; in the data active = inhibition above about 40%
FLuc counter – full-length luciferase inhibition in Mdm2/MdmX counter-screen. shares compounds with Mdm2 MdmX PPI. SaOS-2 full-length luciferase counterscreen, luminescence. inhibition, % at 8 µM. actives 77% (n = 6,200). AID 504607;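 active = mean inhibition at 8 µM reaching about 37%, which flags the compound as non-specific, limit read from the data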;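 note: p53-null SaOS-2 cells with luciferase driven by a doxycycline-inducible promoter; compound on cells about two nights before reading with doxycycline added after day one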
Hits are given with their value.

Results for N#Cc1c(-c2ccc(Cl)cc2)ccnc1N1CCOCC1 ?
Mdm2 MdmX PPI: inactive; 697 NFkB inh: inactive; VIM-2 inhibitor: inactive; aSyn 5UTR inh: inactive; IMP-1 inh: inactive; Jurkat NFkB inh: inactive

How did CC(=O)/C(C#N)=C1\NC(=O)C(Cc2ccccc2Cl)S1 (configuration not stated) do in these assays?
Mdm2 MdmX PPI: 87.0; 697 NFkB inh: inactive; VIM-2 inhibitor: inactive; aSyn 5UTR inh: inactive; IMP-1 inh: inactive; Jurkat NFkB inh: inactive; 697 NFkB conf: inactive; Mdm2 MdmX conf: 90.5; FLuc counter: inactive

What do the screens show for `Cc1cc(NC(=O)CCCN2C(=O)/C(=C/c3ccccc3Cl)SC2=S)no1`?
Mdm2 MdmX PPI: 68.5; 697 NFkB inh: 59.8; VIM-2 inhibitor: inactive; aSyn 5UTR inh: inactive; IMP-1 inh: inactive; Jurkat NFkB inh: inactive; 697 NFkB conf: 68.0; Mdm2 MdmX conf: 43.5; FLuc counter: 58.5

What do the screens show for `CC(C)(C)OC(=O)CNC(=O)c1[nH]cnc1C(=O)NCC(=O)OCc1ccccc1`?
Mdm2 MdmX PPI: inactive; 697 NFkB inh: inactive; VIM-2 inhibitor: inactive; aSyn 5UTR inh: inactive; IMP-1 inh: inactive; Jurkat NFkB inh: inactive

What do the screens show for `O=C(COc1cccnc1[N+](=O)[O-])NCCc1ccccc1`?
Mdm2 MdmX PPI: inactive; 697 NFkB inh: inactive; VIM-2 inhibitor: inactive; aSyn 5UTR inh: inactive; IMP-1 inh: inactive; Jurkat NFkB inh: inactive

How did O=[N+]([O-])c1ccccc1N/N=C/c1cccc(O)c1O do in these assays?
Mdm2 MdmX PPI: inactive; 697 NFkB inh: inactive; VIM-2 inhibitor: inactive; aSyn 5UTR inh: inactive; IMP-1 inh: inactive; Jurkat NFkB inh: inactive; 697 NFkB conf: inactive

What do the screens show for `CCOc1ccc(-c2nc(CSCC(=O)NCc3ccco3)c(C)o2)cc1`?
Mdm2 MdmX PPI: inactive; 697 NFkB inh: 99; VIM-2 inhibitor: inactive; aSyn 5UTR inh: inactive; IMP-1 inh: inactive; Jurkat NFkB inh: inactive; 697 NFkB conf: 99

Results for O=c1cccc2c1c1cc[nH]c3ccc(=O)n2c31 ?
Mdm2 MdmX PPI: 72.5; 697 NFkB inh: 55.9; aSyn 5UTR inh: 78.9; Jurkat NFkB inh: inactive; 697 NFkB conf: 52.2; Mdm2 MdmX conf: 67.6; FLuc counter: 53.2

What do the screens show for `CCOC(=O)c1c(NC(=O)c2c(-c3ccccc3)noc2C)sc(C)c1-c1ccccc1`?
Mdm2 MdmX PPI: 100; 697 NFkB inh: inactive; VIM-2 inhibitor: inactive; aSyn 5UTR inh: inactive; IMP-1 inh: inactive; Jurkat NFkB inh: inactive; 697 NFkB conf: inactive; Mdm2 MdmX conf: 93; FLuc counter: 51

How did O=C(CCC(=O)N1CCN(S(=O)(=O)c2ccc3ccccc3c2)CC1)NCC(F)(F)F do in these assays?
Mdm2 MdmX PPI: inactive; 697 NFkB inh: inactive; VIM-2 inhibitor: inactive; aSyn 5UTR inh: inactive; IMP-1 inh: inactive; Jurkat NFkB inh: inactive

How did CCc1ccc(S(=O)(=O)Nc2cccc(-c3ccc4nnc(C)n4n3)c2)s1 do in these assays?
Mdm2 MdmX PPI: 55.3; 697 NFkB inh: 38.5; aSyn 5UTR inh: inactive; Jurkat NFkB inh: inactive; 697 NFkB conf: inactive; Mdm2 MdmX conf: 52.9; FLuc counter: 85.0

What do the screens show for `CC(NC(=O)c1ccccc1SCC(=O)N1CCCC1)c1ccc(F)cc1` (configuration not stated)?
Mdm2 MdmX PPI: inactive; 697 NFkB inh: inactive; VIM-2 inhibitor: inactive; aSyn 5UTR inh: inactive; IMP-1 inh: inactive; Jurkat NFkB inh: inactive

How did CCN1C(=O)c2cccc3c(S(=O)(=O)NCC4CCCO4)ccc1c23 (configuration not stated) do in these assays?
Mdm2 MdmX PPI: inactive; 697 NFkB inh: 37; VIM-2 inhibitor: inactive; aSyn 5UTR inh: inactive; IMP-1 inh: inactive; Jurkat NFkB inh: inactive; 697 NFkB conf: 59

How did Cn1c(=O)c(C(=O)Nc2ccccn2)c(O)c2ccccc21 do in these assays?
Mdm2 MdmX PPI: 66.7; 697 NFkB inh: inactive; VIM-2 inhibitor: inactive; aSyn 5UTR inh: inactive; IMP-1 inh: inactive; Jurkat NFkB inh: inactive; 697 NFkB conf: inactive; Mdm2 MdmX conf: 60.4; FLuc counter: inactive

How did COc1cccc(C(=O)Nc2nc(-c3ccncc3)cs2)c1 do in these assays?
Mdm2 MdmX PPI: inactive; 697 NFkB inh: inactive; VIM-2 inhibitor: inactive; aSyn 5UTR inh: inactive; IMP-1 inh: inactive; Jurkat NFkB inh: inactive

How did CCCc1c(NC(=O)Nc2ccc(F)cc2)cnn1-c1ccccc1 do in these assays?
Mdm2 MdmX PPI: 88.6; 697 NFkB inh: inactive; VIM-2 inhibitor: inactive; aSyn 5UTR inh: inactive; IMP-1 inh: inactive; Jurkat NFkB inh: inactive; 697 NFkB conf: inactive; Mdm2 MdmX conf: 60.6; FLuc counter: inactive

Results for COC(=O)C(Cc1ccc(O)cc1)NC(=O)NC12CC3CC(CC(C3)C1)C2 (configuration not stated) ?
Mdm2 MdmX PPI: inactive; 697 NFkB inh: inactive; VIM-2 inhibitor: inactive; aSyn 5UTR inh: inactive; IMP-1 inh: inactive; Jurkat NFkB inh: inactive

Results for N=c1ccn2c(n1)O[C@H]1[C@H](O)[C@@H](CO)O[C@H]12 ?
Mdm2 MdmX PPI: 60.6; 697 NFkB inh: 52.0; VIM-2 inhibitor: inactive; aSyn 5UTR inh: inactive; IMP-1 inh: inactive; Jurkat NFkB inh: inactive; 697 NFkB conf: 44.8; Mdm2 MdmX conf: 63.9; FLuc counter: 45.7

How did O=C(Nc1cccc(-c2nc3ccccc3s2)c1)c1ccc2c(c1)OCO2 do in these assays?
Mdm2 MdmX PPI: inactive; 697 NFkB inh: inactive; VIM-2 inhibitor: inactive; aSyn 5UTR inh: inactive; IMP-1 inh: inactive; Jurkat NFkB inh: inactive

Results for C[C@H]1CN=C(N(C)C)N1CCc1ccc(F)cc1 ?
Mdm2 MdmX PPI: inactive; 697 NFkB inh: inactive; Jurkat NFkB inh: inactive

What do the screens show for `CC(=O)Nc1sc2c(c1C(c1ccc(F)cc1)N1CCOCC1)CCCC2` (configuration not stated)?
Mdm2 MdmX PPI: inactive; 697 NFkB inh: 37; VIM-2 inhibitor: inactive; aSyn 5UTR inh: inactive; IMP-1 inh: inactive; Jurkat NFkB inh: inactive; 697 NFkB conf: inactive

How did COc1ccccc1N/C=C/C(=C(C#N)C#N)N(C)C do in these assays?
Mdm2 MdmX PPI: inactive; 697 NFkB inh: inactive; VIM-2 inhibitor: inactive; aSyn 5UTR inh: inactive; IMP-1 inh: inactive; Jurkat NFkB inh: inactive

Results for COc1ccc(-c2nc(NC(=O)c3n[nH]c(=O)c4ccccc34)sc2C)cc1 ?
Mdm2 MdmX PPI: 68.9; 697 NFkB inh: inactive; VIM-2 inhibitor: inactive; aSyn 5UTR inh: inactive; IMP-1 inh: inactive; Jurkat NFkB inh: inactive; 697 NFkB conf: inactive; Mdm2 MdmX conf: inactive

High-throughput results as filed in PubChem BioAssay.
